{
  "source": "paper PMC3769431",
  "about": "(Structure (London, England : 1993), 2013)",
  "molecules": {"B1": {"name": "STEP: STEP (residues 214–539) (protein, UniProt P54829 214-539, looked up, fragment)", "chain": "TPVFDCVMDIKPEADPTSLTVKSMGLQERRGSNVSLTLDMCTPGCNEEGFGYLMSPREESAREYLLSASRVLQAEELHEKALDPFLLQAEFFEIPMNFVDPKEYDIPGLVRKNRYKTILPNPHSRVCLTSPDPDDPLSSYINANYIRGYGGEEKVYIATQGPIVSTVADFWRMVWQEHTPIIVMITNIEEMNEKCTEYWPEEQVAYDGVEITVQKVIHTEDYRLRLISLKSGTEERGLKHYWFTSWPDQKTPDRAPPLLHLVREVEEAAQQEGPHCAPIIVHCSAGIGRTGCFIATSICCQQLRQEGVVDILKTTCQLRQDRGGMI"}, "B2": {"name": "STEP_(F281A/I307A) (domain or fragment)", "chain": "GLQERRGSNVSLTLDMCTPGCNEEGFGYLMSPREESAREYLLSASRVLQAEELHEKALDPFLLQAEFAEIPMNFVDPKEYDIPGLVRKNRYKTALPNPHSRVCLTSPDPDDPLSSYINANYIRGYGGEEKVYIATQGPIVSTVADFWRMVWQEHTPIIVMITNIEEMNEKCTEYWPEEQVAYDGVEITVQKVIHTEDYRLRLISLKSGTEERGLKHYWFTSWPDQKTPDRAPPLLHLVREVEEAAQQEGPHCAPIIVHCSAGIGRTGCFIATSICCQQLRQEGVVDILKTTCQLRQDRGGMIQTCEQYQFVHHVMSLYEKQLSHQS"}, "B3": {"name": "PTPSLCAT: PTPSLCAT (residues 361–655), catalytic domain (protein)", "chain": "TPREKVAMEYLQSASRILTRSQLRDVVASSHLLQSEFMEIPMNFVDPKEIDIPRHGTKNRYKTILPNPLSRVCLRPKNVTDSLSTYINANYIRGYSGKEKAFIATQGPMINTVDDFWQMVWQEDSPVIVMITKLKEKNEKCVLYWPEKRGIYGKVEVLVISVNECDNYTIRNLVLKQGSHTQHVKHYWYTSWPDHKTPDSAQPLLQLMLDVEEDRLASQGRGPVVVHCSAGIGRTGCFIATSIGCQQLKEEGVVDALSIVCQLRMDRGGMVQTSEQYEFVHHALCLYESRLSAET"}, "B4": {"name": "PTPSL (residues 332–655) (domain or fragment, UniProt Q15256 332-655, looked up)", "chain": "GLQERRGSNVSLTLDMSSLGNIEPFVSIPTPREKVAMEYLQSASRILTRSQLRDVVASSHLLQSEFMEIPMNFVDPKEIDIPRHGTKNRYKTILPNPLSRVCLRPKNVTDSLSTYINANYIRGYSGKEKAFIATQGPMINTVDDFWQMVWQEDSPVIVMITKLKEKNEKCVLYWPEKRGIYGKVEVLVISVNECDNYTIRNLVLKQGSHTQHVKHYWYTSWPDHKTPDSAQPLLQLMLDVEEDRLASQGRGPVVVHCSAGIGRTGCFIATSIGCQQLKEEGVVDALSIVCQLRMDRGGMVQTSEQYEFVHHALCLYESRLSAET"}, "B5": {"name": "HePTP: KIM-PTP HePTP (PTPN7, LC-PTP) (protein, UniProt P35236 1-360, looked up)", "Tyrosine-protein phosphatase …": "MVQAHGGRSRAQPLTLSLGAAMTQPPPEKTPAKKHVRLQERRGSNVALMLDVRSLGAVEPICSVNTPREVTLHFLRTAGHPLTRWALQRQPPSPKQLEEEFLKIPSNFVSPEDLDIPGHASKDRYKTILPNPQSRVCLGRAQSQEDGDYINANYIRGYDGKEKVYIATQGPMPNTVSDFWEMVWQEEVSLIVMLTQLREGKEKCVHYWPTEEETYGPFQIRIQDMKECPEYTVRQLTIQYQEERRSVKHILFSAWPDHQTPESAGPLLRLVAEVEESPETAAHPGPIVVHCSAGIGRTGCFIATRIGCQQLKARGEVDILGIVCQLRLDRGGMIQTAEQYQFLHHTLALYAGQLPEEPSP"}, "B6": {"name": "STEPCAT: STEPCAT (residues 244–539), catalytic domain (protein, UniProt P54829 244-539, looked up, fragment)", "chain": "GSNVSLTLDMCTPGCNEEGFGYLMSPREESAREYLLSASRVLQAEELHEKALDPFLLQAEFFEIPMNFVDPKEYDIPGLVRKNRYKTILPNPHSRVCLTSPDPDDPLSSYINANYIRGYGGEEKVYIATQGPIVSTVADFWRMVWQEHTPIIVMITNIEEMNEKCTEYWPEEQVAYDGVEITVQKVIHTEDYRLRLISLKSGTEERGLKHYWFTSWPDQKTPDRAPPLLHLVREVEEAAQQEGPHCAPIIVHCSAGIGRTGCFIATSICCQQLRQEGVVDILKTTCQLRQDRGGMI", "modifications": "catalytic domain"}},
  "key": {"p38α (unphosphorylated) [1]": {"target": "p38α (unphosphorylated) (UniProt Q16539)", "sequence (Q16539 whole entry)": "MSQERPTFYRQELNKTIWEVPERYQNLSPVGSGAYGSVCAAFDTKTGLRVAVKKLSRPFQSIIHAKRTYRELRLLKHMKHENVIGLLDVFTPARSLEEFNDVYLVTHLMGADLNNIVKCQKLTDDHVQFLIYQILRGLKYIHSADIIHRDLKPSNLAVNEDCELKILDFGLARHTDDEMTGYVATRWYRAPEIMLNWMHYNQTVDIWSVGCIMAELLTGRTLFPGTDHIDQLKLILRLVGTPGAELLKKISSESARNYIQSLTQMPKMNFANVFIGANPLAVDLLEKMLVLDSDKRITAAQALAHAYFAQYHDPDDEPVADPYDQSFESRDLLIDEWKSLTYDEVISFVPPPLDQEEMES", "test": "ITC"}, "p38α [2]": {"target": "T1, p38α (Homo sapiens, UniProt Q16539)", "T1 sequence (Q16539 whole entry)": "as above", "test": "Small angle X-ray scattering, resting-state complex with unphosphorylated p38α", "conditions": "SAXS, GNOM", "in_short": "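Unphosphorylated p38α was mixed 1:1 with PTPSL 331–655 or STEP 214–539 for 30 min on ice, then SEC-purified in 50 mM HEPES pH 6.8, 150 mM NaCl, 5 mM DTT. Samples were 0.4–4.0 mg/ml (PTPSL) or 1.0–4.0 mg/ml (STEP), filtered, flowed through a 1 mm capillary and exposed 30 s or 180 s at a synchrotron beamline. Dmax came from the P(r) function.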"}, "p38α (unphosphorylated) [3]": {"target": "p38α (unphosphorylated) (UniProt Q16539 1-360)", "sequence (Q16539 whole entry)": "as above", "test": "ITC"}, "p38α [4]": {"target": "T1, p38α", "conditions": "2011, cited from earlier work; for dephosphorylation of p38α (in words): in vitro phosphatase assays, ref Zhang et al."}, "p38α [5]": {"target": "T1, p38α", "test": "NMR chemical shift perturbation, 2D [1H,15N] TROSY of [2H,15N]-p38α", "format": "binding", "conditions": "for number of p38α peaks with CSPs on complex formation / number of p38α peaks with line-widths broadened beyond detection / number of perturbed p38α peaks in fast exchange: free vs bound p38α, SEC-purified 1:1 complex, NMR buffer pH 6.8; for number of p38α peaks with CSPs on complex formation / number of p38α peaks with line-widths broadened beyond detection / number of perturbed p38α peaks in fast exchange / interaction with p38α by NMR (in words): 298 K; for interaction with p38α by NMR (in words): 2D [1H,15N] TROSY, 800 MHz, 50 mM HEPES pH 6.8, 150 mM NaCl, 5 mM dithiothreitol"}, "p38α [6]": {"target": "T1, p38α", "test": "Isothermal titration calorimetry", "format": "binding"}, "[7]": {"conditions": "ITC, 25 °C, 10 mM Tris pH 7.5, 150 mM NaCl, 0.1 mM EDTA, 0.5 mM TCEP"}},
  "data": [
    {"molecule": "STEP (residues 214–539) (domain or fragment)", "values": [
      {"measurement": "Kd", "setting": "p38α (unphosphorylated) [1]", "value": 577, "unit": "nM"},
      {"measurement": "dH", "setting": "p38α (unphosphorylated) [1]", "value": -28.8, "unit": "kcal/mol"}
    ]},
    {"molecule": "PSChimera (from UniProt Q15256 332-373)", "values": [
      {"measurement": "Kd", "setting": "p38α (unphosphorylated) [1]", "value": 309, "unit": "nM"},
      {"measurement": "dH", "setting": "p38α (unphosphorylated) [1]", "value": -27.2, "unit": "kcal/mol"}
    ]},
    {"molecule": "STEP_(M285A/I307A) (domain or fragment)", "values": [
      {"measurement": "Kd", "setting": "p38α (unphosphorylated) [1]", "value": 592, "unit": "nM"},
      {"measurement": "dH", "setting": "p38α (unphosphorylated) [1]", "value": -27.6, "unit": "kcal/mol"}
    ]},
    {"molecule": "STEP_(F274A/F281A) (domain or fragment)", "values": [
      {"measurement": "Kd", "setting": "p38α (unphosphorylated) [1]", "value": 1070, "unit": "nM"},
      {"measurement": "dH", "setting": "p38α (unphosphorylated) [1]", "value": -24.2, "unit": "kcal/mol"}
    ]},
    {"molecule": "p38:PTPRR: 1:1 complex of unphosphorylated p38α with PTPSL 331–655", "values": [
      {"measurement": "Dmax (P(r) function calculation)", "setting": "p38α [2]", "value": 105, "unit": "Å"},
      {"measurement": "Rg (P(r) function calculation)", "setting": "p38α [2]", "value": 34.1, "unit": "Å"}
    ]},
    {"molecule": "GLQERRGSNVSLTLDMSSLGNIEPFVSIPTPREKVAMEYLQS (peptide, UniProt Q15256 332-373, looked up)", "note": "[PTPSL_(KIMKIS) (residues 332–373)]", "values": [
      {"measurement": "Kd", "setting": "p38α (unphosphorylated) [3]", "value": "1530 ± 23", "unit": "nM"},
      {"measurement": "dH", "setting": "p38α (unphosphorylated) [3]", "value": "-38.8 ± 6.1", "unit": "kcal/mol"}
    ]},
    {"molecule": "B1", "values": [
      {"measurement": "kcat for dephosphorylation of p38α, fold lower than for PTPSL or HePTP", "setting": "p38α [4]; compared with PTPSL or HePTP, ref Balasu et al., 2009, Zhang et al.", "value": "~ 20 fold"},
      {"measurement": "dephosphorylation of p38α (in words)", "setting": "p38α [4]", "value": "significantly less efficient than PTPSL and HePTP at dephosphorylating p38α"},
      {"measurement": "additional or larger CSPs (residues) than with the corresponding KIM peptide", "setting": "p38α [5]; comparison with p38α:STEPKIM or p38α:PTPSLKIM spectra", "value": "three"},
      {"measurement": "number of p38α peaks with CSPs on complex formation", "setting": "p38α [5]", "value": 58, "unit": "peaks"},
      {"measurement": "number of p38α peaks with line-widths broadened beyond detection", "setting": "p38α [5]", "value": 18, "unit": "peaks"},
      {"measurement": "number of perturbed p38α peaks in fast exchange", "setting": "p38α [5]", "value": 40, "unit": "peaks"},
      {"measurement": "Kd", "setting": "p38α [6]; [7]", "value": "577 ± 71", "unit": "nM"},
      {"measurement": "TΔS", "setting": "p38α [6]; [7]", "value": "-20.3 ± 2.0", "unit": "kcal/mol"},
      {"measurement": "ΔG", "setting": "p38α [6]; [7]", "value": "-8.5 ± 0.1", "unit": "kcal/mol"},
      {"measurement": "ΔH", "setting": "p38α [6]; [7]", "value": "-28.8 ± 2.0", "unit": "kcal/mol"},
      {"measurement": "times tighter binding to p38α than STEPKIM", "setting": "p38α [6]; ITC, relative to STEPKIM", "value": "~ 6 times"}
    ]},
    {"molecule": "B2", "values": [
      {"measurement": "Kd", "setting": "p38α (unphosphorylated) [3]", "value": "1060 ± 36", "unit": "nM"},
      {"measurement": "dH", "setting": "p38α (unphosphorylated) [3]", "value": "-34.3 ± 1.1", "unit": "kcal/mol"}
    ]},
    {"molecule": "B3", "values": [
      {"measurement": "interaction with p38α by NMR (in words)", "setting": "p38α [5]", "value": "no interactions between p38α and isolated PTPSLCAT were detected"}
    ]},
    {"molecule": "B4", "values": [
      {"measurement": "dephosphorylation of p38α (in words)", "setting": "p38α [4]", "value": "the most efficient p38α phosphatase of all tested"},
      {"measurement": "number of p38α peaks with CSPs on complex formation", "setting": "p38α [5]", "value": 41, "unit": "peaks"},
      {"measurement": "number of p38α peaks with line-widths broadened beyond detection", "setting": "p38α [5]", "value": 5, "unit": "peaks"},
      {"measurement": "number of perturbed p38α peaks in fast exchange", "setting": "p38α [5]", "value": 36, "unit": "peaks"},
      {"measurement": "Kd", "setting": "p38α (unphosphorylated) [3]", "value": "382 ± 65", "unit": "nM"},
      {"measurement": "dH", "setting": "p38α (unphosphorylated) [3]", "value": "-30.2 ± 1.5", "unit": "kcal/mol"},
      {"measurement": "relative binding affinity for p38α (in words)", "setting": "p38α [6]; ITC", "value": "the highest affinity interaction with p38α among the KIM-PTPs"},
      {"measurement": "TΔS", "setting": "p38α [6]; [7]", "value": "-21.4 ± 1.4", "unit": "kcal/mol"},
      {"measurement": "ΔG", "setting": "p38α [6]; [7]", "value": "-8.8 ± 0.1", "unit": "kcal/mol"},
      {"measurement": "times tighter binding to p38α than PTPSLKIM", "setting": "p38α [6]; ITC, relative to PTPSLKIM", "value": "~ 7 times"},
      {"measurement": "times tighter binding to p38α than HePTP", "setting": "p38α [6]; relative to HePTP", "value": "~6", "unit": "times"}
    ]},
    {"molecule": "B5", "values": [
      {"measurement": "dephosphorylation of p38α (in words)", "setting": "p38α [4]", "value": "can both readily dephosphorylate p38α"}
    ]},
    {"molecule": "B6", "values": [
      {"measurement": "interaction with p38α by NMR (in words)", "setting": "p38α [5]", "value": "non-specific interactions throughout the p38α surface"}
    ]}
  ]
}
